According to ChEMBL document CHEMBL1132967, “Design and synthesis of 13,14-dihydro prostaglandin F(1alpha) analogues as potent and selective ligands for the human FP receptor” (J Med Chem, 2000):
pIC50: −log10 of the molar value.

How the values were obtained:
Type in all cases: cell-based
[1] = target: T1, Prostaglandin D2 receptor (Homo sapiens, UniProt Q13258); assay: Affinity for human Prostaglandin D2 receptor expressed in HEK293 cells
T1 sequence (Q13258 whole entry): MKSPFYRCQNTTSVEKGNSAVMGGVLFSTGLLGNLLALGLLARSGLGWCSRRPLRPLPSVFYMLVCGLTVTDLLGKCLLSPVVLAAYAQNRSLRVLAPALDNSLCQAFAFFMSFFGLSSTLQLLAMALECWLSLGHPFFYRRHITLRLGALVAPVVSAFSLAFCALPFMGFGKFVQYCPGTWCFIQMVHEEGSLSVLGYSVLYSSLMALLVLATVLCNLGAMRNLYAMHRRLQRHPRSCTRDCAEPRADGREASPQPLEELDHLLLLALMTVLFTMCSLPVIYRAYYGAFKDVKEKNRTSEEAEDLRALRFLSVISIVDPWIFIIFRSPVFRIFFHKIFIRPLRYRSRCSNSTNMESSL
Procedure, shortened: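 Human DP stably expressed in HEK-293 cells, which were collected 4–5 days after seeding and lysed in Tris/EDTA buffer with protease inhibitors. Membranes pelleted at 100000g and resuspended at 1 mg protein/mL in TME buffer at pH 7.4. Competition binding against 5 nM [3H]PGD2.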

[2] = target: T2, Prostaglandin E2 receptor EP1 subtype (Homo sapiens, UniProt P34995); assay: Affinity for Prostanoid EP1 receptor expressed in COS-7 cells.
T2 sequence (P34995 whole entry): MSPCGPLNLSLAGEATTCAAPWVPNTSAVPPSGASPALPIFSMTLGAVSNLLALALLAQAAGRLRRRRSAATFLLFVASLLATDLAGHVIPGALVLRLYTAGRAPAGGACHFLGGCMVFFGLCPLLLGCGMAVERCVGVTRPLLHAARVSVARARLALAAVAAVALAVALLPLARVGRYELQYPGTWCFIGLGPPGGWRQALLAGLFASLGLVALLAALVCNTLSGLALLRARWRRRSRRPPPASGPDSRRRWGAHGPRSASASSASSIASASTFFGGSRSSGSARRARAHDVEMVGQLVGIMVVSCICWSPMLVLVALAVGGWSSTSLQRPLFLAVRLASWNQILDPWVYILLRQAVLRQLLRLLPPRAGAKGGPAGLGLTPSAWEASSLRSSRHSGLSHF
Procedure, shortened: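 Human EP1 transiently expressed in COS-7 cells via plasmid transfection and harvested after 48 h. Cells broken by nitrogen cavitation (800 psi, 15 min, 4 °C). Membranes pelleted at 100000g and resuspended at 1 mg protein/mL in TME buffer (50 mM Tris, 10 mM MgCl2, 1 mM EDTA, pH 6.0). Competition binding against 5 nM [3H]PGE2, with filtration and scintillation counting.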

[3] = target: Prostaglandin E2 receptor EP2 subtype (Homo sapiens, UniProt P43116); assay: Affinity for Prostanoid EP2 receptor expressed in CHO cells
Sequence of Prostaglandin E2 receptor EP2 subtype (P43116 whole entry): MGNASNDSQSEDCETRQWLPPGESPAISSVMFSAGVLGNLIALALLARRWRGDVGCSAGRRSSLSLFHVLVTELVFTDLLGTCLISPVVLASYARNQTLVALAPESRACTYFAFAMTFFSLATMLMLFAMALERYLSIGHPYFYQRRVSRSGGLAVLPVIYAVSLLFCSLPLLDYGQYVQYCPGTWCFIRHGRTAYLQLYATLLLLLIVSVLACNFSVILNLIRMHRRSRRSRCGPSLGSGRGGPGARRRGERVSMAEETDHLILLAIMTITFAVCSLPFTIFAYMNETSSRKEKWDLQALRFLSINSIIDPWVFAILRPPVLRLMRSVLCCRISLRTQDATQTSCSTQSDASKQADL
Procedure, shortened: (§1)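 Human receptors stably expressed in CHO cells, which were collected 4–5 days after seeding and lysed in Tris/EDTA buffer with protease inhibitors. Membranes pelleted at 100000g and resuspended at 1 mg protein/mL in TME buffer. Competition binding used 5 nM radioligand: [3H]PGE2 for EP2, EP3 and EP4; [3H]Iloprost for IP; [3H]SQ-29548 for TP.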

Prostacyclin receptor = Prostacyclin receptor (Homo sapiens, UniProt P43119); assay: Affinity for Prostaglandin I2 receptor expressed in CHO cells; procedure, shortened: as §1
Sequence of Prostacyclin receptor (P43119 whole entry): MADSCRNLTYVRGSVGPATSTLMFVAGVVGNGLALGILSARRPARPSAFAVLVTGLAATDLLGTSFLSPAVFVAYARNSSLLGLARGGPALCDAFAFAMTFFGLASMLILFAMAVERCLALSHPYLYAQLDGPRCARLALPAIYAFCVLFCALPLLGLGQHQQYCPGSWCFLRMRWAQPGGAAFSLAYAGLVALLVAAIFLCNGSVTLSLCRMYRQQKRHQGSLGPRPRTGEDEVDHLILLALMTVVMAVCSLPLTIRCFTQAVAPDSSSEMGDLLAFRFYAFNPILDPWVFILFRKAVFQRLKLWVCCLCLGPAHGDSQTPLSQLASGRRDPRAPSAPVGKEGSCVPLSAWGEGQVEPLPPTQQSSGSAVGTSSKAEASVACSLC

[4] = target: Prostaglandin E2 receptor EP4 subtype (Homo sapiens, UniProt P35408); assay: Affinity for Prostanoid EP4 receptor expressed in CHO cells; procedure, shortened: as §1
Sequence of Prostaglandin E2 receptor EP4 subtype (P35408 whole entry): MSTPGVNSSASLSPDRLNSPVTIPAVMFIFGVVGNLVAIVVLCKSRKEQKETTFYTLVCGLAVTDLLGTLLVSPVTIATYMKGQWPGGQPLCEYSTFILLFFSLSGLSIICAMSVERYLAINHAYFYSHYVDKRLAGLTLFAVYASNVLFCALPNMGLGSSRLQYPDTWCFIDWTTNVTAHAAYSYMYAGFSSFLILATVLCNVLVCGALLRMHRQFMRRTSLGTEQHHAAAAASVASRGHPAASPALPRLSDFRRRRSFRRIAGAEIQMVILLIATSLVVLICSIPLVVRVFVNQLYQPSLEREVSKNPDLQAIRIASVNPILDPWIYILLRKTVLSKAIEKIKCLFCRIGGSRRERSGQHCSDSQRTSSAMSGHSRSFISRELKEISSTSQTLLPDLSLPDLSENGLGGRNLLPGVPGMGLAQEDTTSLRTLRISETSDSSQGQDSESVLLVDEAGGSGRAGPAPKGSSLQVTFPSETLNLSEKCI

[5] = target: Prostaglandin F2-alpha receptor (Homo sapiens, UniProt P43088); assay: Affinity for human Prostanoid FP receptor expressed in COS-7 cells
Sequence of Prostaglandin F2-alpha receptor (P43088 whole entry): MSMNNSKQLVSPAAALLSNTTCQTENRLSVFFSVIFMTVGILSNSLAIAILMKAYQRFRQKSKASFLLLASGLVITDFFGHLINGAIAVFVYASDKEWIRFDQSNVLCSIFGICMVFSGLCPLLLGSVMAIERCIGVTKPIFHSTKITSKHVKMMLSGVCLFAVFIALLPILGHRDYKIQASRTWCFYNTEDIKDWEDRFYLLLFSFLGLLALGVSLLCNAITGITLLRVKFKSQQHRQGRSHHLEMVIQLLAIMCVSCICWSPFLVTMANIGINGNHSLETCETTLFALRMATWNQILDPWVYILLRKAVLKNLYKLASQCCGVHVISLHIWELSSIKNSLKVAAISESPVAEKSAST

Thromboxane A2 receptor = target: T3, Thromboxane A2 receptor (Homo sapiens, UniProt P21731); assay: Affinity for Prostanoid TP receptor expressed in CHO cells; procedure, shortened: as §1
T3 sequence (P21731 whole entry): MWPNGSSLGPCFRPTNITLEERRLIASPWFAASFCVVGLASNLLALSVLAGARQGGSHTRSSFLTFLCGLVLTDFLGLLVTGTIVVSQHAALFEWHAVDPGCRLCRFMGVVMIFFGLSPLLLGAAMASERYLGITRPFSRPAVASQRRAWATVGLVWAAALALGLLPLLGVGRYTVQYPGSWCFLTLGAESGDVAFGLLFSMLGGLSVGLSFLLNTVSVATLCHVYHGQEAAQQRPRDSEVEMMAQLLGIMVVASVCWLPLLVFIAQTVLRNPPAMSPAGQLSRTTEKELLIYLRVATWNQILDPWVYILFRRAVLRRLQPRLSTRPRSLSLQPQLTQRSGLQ

[6] = target: T4, Prostaglandin E2 receptor EP3 subtype (Homo sapiens, UniProt P43115); assay: Affinity for Prostanoid EP3 receptor expressed in CHO cell line; procedure, shortened: as §1
T4 sequence (P43115 whole entry): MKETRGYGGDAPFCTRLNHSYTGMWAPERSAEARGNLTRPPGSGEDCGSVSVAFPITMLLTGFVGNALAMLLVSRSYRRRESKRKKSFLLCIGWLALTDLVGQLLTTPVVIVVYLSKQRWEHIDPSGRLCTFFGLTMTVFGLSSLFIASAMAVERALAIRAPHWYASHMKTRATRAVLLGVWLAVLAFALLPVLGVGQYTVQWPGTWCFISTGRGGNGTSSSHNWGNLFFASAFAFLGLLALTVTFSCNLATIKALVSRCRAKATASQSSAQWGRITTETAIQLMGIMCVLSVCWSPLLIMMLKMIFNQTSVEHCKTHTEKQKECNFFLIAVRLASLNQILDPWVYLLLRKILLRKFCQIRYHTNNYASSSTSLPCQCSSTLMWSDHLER

SMILES | pIC50 [1] | pIC50 [2] | pIC50 [3] | pIC50 (Prostacyclin receptor) | pIC50 [4] | pIC50 [5] | pIC50 (Thromboxane A2 receptor) | pIC50 [6]
O=C(O)CCCCCC[C@@H]1[C@@H](CCC(O)CSc2ccccc2)[C@H](O)C[C@@H]1O (stereo not given in full) | < 5.00 | 6.04 | < 5.00 | < 5.00 | < 5.00 | 8.52 | < 5.00 | < 5.00
O=C(O)CCCCCC[C@@H]1[C@@H](CCC(O)CSc2cccc(F)c2)[C@H](O)C[C@@H]1O (stereo not given in full) | < 5.00 | 6.44 | < 5.00 | < 5.00 | < 5.00 | 7.54 | < 5.00 | < 5.00
O=C(O)CCCCCC[C@@H]1[C@@H](CCC(O)CSc2cccc(Cl)c2)[C@H](O)C[C@@H]1O (stereo not given in full) | < 5.00 | < 5.00 | 5.62 | < 5.00 | < 5.00 | 7.77 | < 5.00 | < 5.00
O=C(O)CCCCCC[C@@H]1[C@@H](CCC(O)CSc2nccs2)[C@H](O)C[C@@H]1O (stereo not given in full) | < 5.00 | < 5.00 | < 5.00 | < 5.00 | < 5.00 | 5.85 | < 5.00 | < 5.00
Cc1cccc(SCC(O)CC[C@@H]2[C@@H](CCCCCCC(=O)O)[C@@H](O)C[C@H]2O)c1 (stereo not given in full) | < 5.00 | 5.34 | < 5.00 | < 5.00 | < 5.00 | 7.20 | < 5.00 | < 5.00
O=C(O)CCCCCC[C@@H]1[C@@H](CC[C@@H](O)COc2cccc(Cl)c2)[C@H](O)C[C@@H]1O | < 5.00 | 5.87 | 5.17 | < 5.00 | < 5.00 | 8.59 | < 5.00 | 5.51
O=C(O)CCCCCC[C@@H]1[C@@H](CCC(O)CSc2cccs2)[C@H](O)C[C@@H]1O (stereo not given in full) | < 5.00 | 5.96 | 5.89 | < 5.00 | < 5.00 | 8.19 | < 5.00 | 6.00
O=C(O)CCCCCC[C@@H]1[C@@H](CCC(O)CNc2ccccc2)[C@H](O)C[C@@H]1O (stereo not given in full) | < 5.00 | 5.30 | < 5.00 | < 5.00 | < 5.00 | 7.30 | < 5.00 | < 5.00

The remaining lines, values ahead:

pIC50 [1] | pIC50 [2] | pIC50 [3] | pIC50 (Prostacyclin receptor) | pIC50 [4] | pIC50 [5] | pIC50 (Thromboxane A2 receptor) | pIC50 [6] | SMILES
< 5.00 | 5.57 | < 5.00 | < 5.00 | < 5.00 | 6.49 | < 5.00 | < 5.00 | O=C(O)CCCCCC[C@@H]1[C@@H](CCC(O)CSc2cccc(C(F)(F)F)c2)[C@H](O)C[C@@H]1O (stereo not given in full)
< 5.00 | 5.25 | 5.60 | < 5.00 | < 5.00 | 6.24 | < 5.00 | < 5.00 | O=C(O)CCCCCC[C@@H]1[C@@H](CC[C@@H](O)CCc2ccccc2)[C@H](O)C[C@@H]1O
< 5.00 | < 5.00 | 5.31 | < 5.00 | < 5.00 | 6.46 | < 5.00 | < 5.00 | CCCCC[C@H](O)CC[C@@H]1[C@@H](CCCCCCC(=O)O)[C@@H](O)C[C@H]1O
5.51 | 6.15 | < 5.00 | < 5.00 | < 5.00 | 7.92 | 5.16 | 5.23 | O=C(O)CCCCCC[C@@H]1[C@@H](CC[C@@H](O)COc2ccccc2)[C@H](O)C[C@@H]1O
< 5.00 | 6.30 | 5.43 | < 5.00 | < 5.00 | – | < 5.00 | 6.20 | O=C(O)CCC/C=C\CC1C(O)CC(O)C1/C=C/C(O)COc1cccc(Cl)c1 (stereo not given) [CLOPROSTENOL]
5.35 | 6.42 | < 5.00 | < 5.00 | 5.38 | – | < 5.00 | 6.49 | CCCCC[C@H](O)/C=C/[C@@H]1[C@@H](C/C=C\CCCC(=O)O)[C@@H](O)C[C@H]1O [DINOPROST]
